Published values from different studies.
Target: MAP kinase-activated protein kinase 5 (MAPKAPK5, Homo sapiens, UniProt Q8IW41)
One construct used (Q8IW41 1-473): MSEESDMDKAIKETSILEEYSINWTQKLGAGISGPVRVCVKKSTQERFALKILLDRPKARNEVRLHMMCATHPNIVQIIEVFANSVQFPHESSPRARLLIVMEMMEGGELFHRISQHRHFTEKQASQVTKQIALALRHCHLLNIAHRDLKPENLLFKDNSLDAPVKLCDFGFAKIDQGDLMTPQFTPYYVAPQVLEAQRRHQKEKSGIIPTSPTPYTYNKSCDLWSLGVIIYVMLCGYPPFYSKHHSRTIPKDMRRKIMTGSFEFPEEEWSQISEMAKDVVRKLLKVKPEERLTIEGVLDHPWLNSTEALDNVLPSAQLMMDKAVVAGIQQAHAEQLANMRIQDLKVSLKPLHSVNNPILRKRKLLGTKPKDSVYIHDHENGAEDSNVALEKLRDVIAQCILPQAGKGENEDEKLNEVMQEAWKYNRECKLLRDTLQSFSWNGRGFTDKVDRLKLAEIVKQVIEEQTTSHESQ

The remaining binding of `O=S(=O)(NC1CCC(c2cc(F)ccc2F)(S(=O)(=O)c2ccc(Cl)cc2)CC1)C(F)(F)F` (stereo not shown) is reported as 93% (cell-free assay; competition with immobilised ligand; 1 µM).
With `O=C(c1ccc(Nc2ncc(Cl)c(-c3ccc(Cl)s3)n2)cc1)N1CCC(N2CCCC2)CC1` the remaining binding was 100% (binding; competition with immobilised ligand; 1 µM).
`C[C@H]1CCN(c2nccc(-c3cnn4ncccc34)n2)C1` gave a remaining binding of 69% (binding; 1 µM).
`O=C(Nc1ccc(Oc2ccc(F)cc2)cc1)N1CCc2ncccc2[C@H]1c1ccc(F)cc1` has a remaining binding of 75% (cell-free assay; competition with immobilised ligand; 1 µM).
For `COc1ncc2cc3ccccc3nc2c1C#N`, the remaining binding was 83% (cell-free assay; competition with immobilised ligand; 5 µM).
The remaining binding of `CN(C)c1ncc(F)c(-c2cnn3ncccc23)n1` is reported as 74% (binding; 1 µM).
With `CCN1CCN(Cc2ccc(C(=O)Nc3ccc(C)c(Oc4ccc5c(c4)CC(=O)N5)c3)cc2C(F)(F)F)CC1` the remaining binding was 100% (binding; competition with immobilised ligand; 1 µM).
The remaining binding of `N[C@@H]1CCN(c2nccc(-c3cnn4ncccc34)n2)C1` is reported as 100% (binding; 1 µM).
With `FC(F)(F)Oc1cccc(-c2cnc3ccc(-c4ccncc4)nn23)c1` the remaining binding was 71% (cell-free assay; competition with immobilised ligand; 5 µM).
`C[C@H](c1cccc(C#N)c1)n1cc(Cl)cc(C(N)=O)c1=N` has a remaining binding of 84% (cell-free assay; competition with immobilised ligand; 1 µM).
The remaining binding of `COc1cnc(Nc2cccc(S(N)(=O)=O)c2)nc1N1CCN(c2ccccc2)C(=O)C1` is reported as 100% (binding; competition with immobilised ligand; 1 µM).
`O=C(NCCCN1CCOCC1)c1ccc(Nc2nccc(-c3cc4ccccc4s3)n2)cc1` has a remaining binding of 82% (binding; competition with immobilised ligand; 1 µM).
With `CC(=O)Nc1c(C(C)=O)c(=O)n(C)c2nc(-c3ccc(Cl)cc3Cl)c(-c3ccc(Cl)cc3)cc12` the remaining binding was 100% (cell-free assay; competition with immobilised ligand; 1 µM).
The remaining binding of `c1cnn2ncc(-c3ccnc(N4CCC45COC5)n3)c2c1` is reported as 74% (binding; 1 µM).
For `CSc1cccnc1N1CCN(Cc2nc3ccccc3[nH]2)CC1`, the remaining binding was 84% (cell-free assay; competition with immobilised ligand; 1 µM).
For `O=C(NCCCN1CCOCC1)c1ccc(Nc2ncc(Cl)c(-c3ccc(Cl)s3)n2)cc1`, the remaining binding was 100% (binding; competition with immobilised ligand; 1 µM).
`CC1CCCN1c1nccc(-c2cnn3ncccc23)n1` (stereo not shown) has a remaining binding of 100% (binding; 1 µM).
`COc1cnc(Nc2cccc(S(N)(=O)=O)c2)nc1N1CCN(c2ccccc2)CC1` has a remaining binding of 96% (binding; competition with immobilised ligand; 1 µM).
For `O=C(Nc1c[nH]nc1C(=O)NC1CCNCC1)c1cc(F)cc(F)c1`, the remaining binding was 94% (binding; competition with immobilised ligand; 1 µM).
